Bioassay records: PubChem, several laboratories
In the library only some 1.4% were active in any assay of this set; here they are far more common.
CTSL1 counter: blocks F. hepatica cathepsin L1 in PFM18AAP counter-screen. recombinant F. hepatica cathepsin L1, Z-Leu-Arg-MCA fluorescence. inhibition, % at 5.96 µM. 300,000 tested, 0.49% active;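 active = inhibition above the mean of all tested compounds plus 3 SD, set per screening campaign, cut at about 17% in these data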;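 note: 0% = plate median of test compound wells and 100% = 1 µM Z-Phe-Ala-diazomethylketone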
HKDC1 inhibitor: blocks human hexokinase HKDC1 activity; inhibition, % at 20 µM; recombinant HKDC1, G6PDH/diaphorase resazurin coupled fluorescence; Q2TB90; 340,000 tested, 0.16% active;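 active = inhibition above about 35% when tested at 20 µM, limit read from the data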;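 note: plate controls were DMSO wells with enzyme for no effect and DMSO wells lacking enzyme for full effect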
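Test system: recombinant HKDC1 (HK5) hexokinase enzyme, produced in-house; Amount: enzyme 5 µg/mL final; Buffer or medium: Tris pH 8.0 buffer with MgCl2, Tween-20, BSA, BME; Reagent: glucose and ATP substrates; Doses: 20 µM test compound, 1% DMSO; Incubation: 90 min reaction incubation at room temperature, dark; Detection: resorufin fluorescence at 613 nm.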
Diaphorase inh: counter-screen for diaphorase-based assays: diaphorase inhibitors and chemical oxidizers; 190,000 tested, 0.69% active; AID 1217; inhibition, % at 20 µM; diaphorase resazurin-to-resorufin fluorescence, NADH, 16 min; bacterial (C. kluyveri) enzyme, not human;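 active = primary screen inhibition at 20 µM above a set limit, cut at about 50% in these data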;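 note: plate controls were DMSO with full reaction for no effect and wells lacking NADH for full effect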
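Test system: diaphorase enzyme from Clostridium kluyveri; amount: diaphorase at 0.14 U/mL in enzyme working solution; detection: fluorescence of resorufin formed from resazurin, Ex 544/Em 590 nm; times: reaction incubation of 16 min at room temperature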
Diaph act CS: activates diaphorase or chemically reduces, flagging diaphorase assay artifacts. activation factor at 20 µM. 190,000 tested, 0.005% active. Diaphorase/resazurin coupled assay, resorufin fluorescence, 16 min; hits give high values; 1 = vehicle wells, 0 = NADH-free wells. AID 1229;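 active = diaphorase activity raised at least twofold by the compound at 20 µM; inactive = activation factor below 2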
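Test system: Clostridium kluyveri diaphorase, purified enzyme; input: enzyme 0.07 U/mL final; buffer or medium: 50 mM HEPES pH 7.4 with 4.542 mM MgCl2, 0.005% Tween 20; also added: 0.114 mM NADH and 0.1 mM resazurin, final amounts; schedule: 16 min enzyme reaction, ambient temperature; technique: fluorescence of resorufin, 544 nm excitation, 590 nm emission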
ATG4B inh: blocks human ATG4B protease cleavage of LC3 substrate; 340,000 tested, 0.51% active; Q9Y4P1; ATG4B cleavage of LC3-PLA2, NBD-HPC fluorescence, 1 h; inhibition, % at 8.33 µM; in the data active = inhibition above about 40%
Target sequence (Q9Y4P1 whole entry, looked up): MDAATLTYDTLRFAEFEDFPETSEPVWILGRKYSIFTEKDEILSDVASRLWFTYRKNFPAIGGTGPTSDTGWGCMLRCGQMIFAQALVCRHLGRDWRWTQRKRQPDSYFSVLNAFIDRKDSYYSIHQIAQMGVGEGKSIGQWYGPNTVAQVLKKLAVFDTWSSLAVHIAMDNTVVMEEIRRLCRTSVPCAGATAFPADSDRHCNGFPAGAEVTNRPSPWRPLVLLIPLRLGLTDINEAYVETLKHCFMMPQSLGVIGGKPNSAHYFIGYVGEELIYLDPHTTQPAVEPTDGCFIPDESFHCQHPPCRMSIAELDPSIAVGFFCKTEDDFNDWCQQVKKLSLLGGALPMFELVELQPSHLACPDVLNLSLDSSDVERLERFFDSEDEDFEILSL
The depositor's hits bear a star; . = no result shown.

SMILES | CTSL1 counter | HKDC1 inhibitor | Diaphorase inh | Diaph act CS | ATG4B inh
O=C1CSc2cc(Cl)ccc2N1 | . | -1 | . | . | -5
COc1ccc(C(CNC(=O)CSc2ccc(Br)cc2C)N2CCOCC2)cc1 (stereo not given) | 24* | -5 | . | . | 1
O=c1cc(CSc2nc3ccccc3[nH]2)c2ccccc2[nH]1 | -1 | -3 | 27 | 0.7 | -10
CN(c1ncnc(N)c1[N+](=O)[O-])C1CCS(=O)(=O)C1 (stereo not given) | 0 | -11 | 7 | 0.9 | -7
CCCc1cc(=O)oc2cc(OCC(=O)N3CCN(C(=O)C4COc5ccccc5O4)CC3)ccc12 (stereo not given) | 5 | -4 | . | . | -17
COc1ccc(C(c2nnnn2C2CCCCC2)N2CCN(C)CC2)c(OC)c1 (stereo not given) | 18* | 0 | . | . | 4
O=C(O)c1ccc(Nc2nc(-c3cc4ccccc4oc3=O)cs2)cc1O | . | 13 | 88* | 0.1 | 9
COc1cc(OC)c(OC)cc1CN1CCN(S(=O)(=O)c2ccc(NC(C)=O)cc2)CC1 | 9 | 23 | 52* | 0.5 | 0
N/C(=N\OS(=O)(=O)c1ccccc1)c1ccncc1 | 33* | 6 | 5 | 0.9 | -7
CCN(c1ccccc1)c1cc2ccccc2c(=O)[nH]1 | 51* | 11 | . | . | -6
CCCN(C(=O)COc1ccc(C(C)=O)cc1OC)C1CCS(=O)(=O)C1 (stereo not given) | . | -5 | . | . | 8
O=C(O)c1cccc(N2C(=O)/C(=C/c3ccc(SCc4ccc(Cl)cc4)o3)SC2=S)c1 | . | 14 | 62* | 0.4 | 28
CCOc1ccc(NC(=O)C(c2ccccn2)N(C(=O)CCl)c2ccc(OC)cc2)cc1 (stereo not given) | 0 | 12 | 56* | 0.4 | 1
O=Cc1ccc(OCCCOc2cccc3cccnc23)cc1 | 0 | 15 | . | . | 5
COc1ccc(-c2noc(CSc3nc(N)cc(=O)[nH]3)n2)cc1 | -2 | 0 | . | . | -2
Nc1cc(OCC(F)(F)F)cc([N+](=O)[O-])c1 | -4 | 18 | 5 | 0.9 | -4
Oc1ccc(-c2nc(-c3ccc(O)c(O)c3)cs2)cc1 | -1 | -1 | 63* | 0.4 | -19
O=C1Nc2ccccc2C(O)(C(=O)NCc2ccco2)N1c1ccc(Cl)c(Cl)c1 (stereo not given) | 66* | 8 | 10 | 0.9 | 6
COC(CNC(=O)c1ccc2c(c1)ncn2-c1ccc(F)c(F)c1)OC | 18* | -12 | 2 | 1 | -2
O=C1[C@H](Cc2ccccc2)NCCCC[C@H](c2ccco2)N1Cc1ccccc1 | . | 3 | . | . | -3
COc1ccc(-c2ccc(/C=C(\NC(=O)c3ccccc3)C(=O)N3CCOCC3)o2)cc1 | 78* | 0 | 3 | 1 | -19
Oc1ccc(-c2cn3c(n2)SCC3)cc1O | -9 | 5 | 52* | 0.5 | -9
CCOc1cc(N2CCOCC2)c(OCC)cc1NC(=O)COC(=O)COc1cc(C)cc(C)c1 | -3 | 0 | . | . | -1
COc1cc(NC(C)=O)c2ncccc2c1NC(C)=O | -3 | -4 | . | . | -5
CC(=O)OC1c2ccccc2C(=O)N1c1ccccc1C (stereo not given) | -4 | -1 | 15 | 0.8 | -3
SMILES | CTSL1 counter | HKDC1 inhibitor | Diaphorase inh | Diaph act CS | ATG4B inh
OC(CNCCN1CCNCC1)Cc1ccccc1 (stereo not given) | . | -8 | . | . | 3
COc1cccc(/C=C2\N=C(C3CCCCC3)OC2=O)c1OC | 20* | -1 | 3 | 1 | 1
CCC(=O)N(c1nnc(SCC(=O)c2ccc[nH]2)s1)C1CC1 | . | 2 | . | . | -3
O=c1c(O[C@@H]2O[C@H](CO)[C@H](O)[C@H](O)[C@H]2O)c(-c2ccc(O)c(O)c2)oc2cc(O)cc(O)c12 | . | . | 56* | 0.4 | .
CCC1=NN2C(=N)/C(=C\c3cccn3-c3cccc(Cl)c3)C(=O)N=C2S1 | -1 | -6 | 59* | 0.4 | 14
Cc1noc(C)c1CSc1nc2ccccc2c(=O)n1-c1ccccc1 | 3 | 6 | 29 | 0.7 | 54*
O=C(Nc1ccc(Nc2ccccc2)cc1)c1ccc(Cl)c([N+](=O)[O-])c1 | 4 | 3 | . | . | 5
CC(C)[C@H](NC(=O)[C@H](CCCN=C(N)N)NC(=O)NC(Cc1ccccc1)C(=O)O)C(=O)NC(C=O)CCCN=C(N)N (stereo not given in full) | 112* | -4 | -2 | 1 | -8
CCCCCOCC1CC(C/C(C)=N/NC(N)=S)C(=O)O1 (stereo not given) | 18* | -19 | 10 | 0.9 | -2
CCOC(=O)C1=CN(C(C)C)CCC1=O | . | -7 | . | . | 4
CCCCCC(=O)Nc1ccc(-c2nnc3n2CCCCC3)cc1 | -2 | -7 | . | . | -2
Nc1nn2c(-c3ccccc3)cc(=O)[nH]c2c1N=Nc1ccc(O)cc1 | 3 | 11 | 54* | 0.5 | -9
COc1ccc(OC)c(CNC(=O)C2CCN(S(=O)(=O)N3CCCCC3)CC2)c1 | 5 | 3 | . | . | -1
c1ccc(Cc2nnc3sc(-c4ccncc4)nn23)cc1 | -5 | -6 | 31 | 0.7 | 1
Cc1ccc(NC(=O)CC2S/C(=N/c3nccs3)N(C)C2=O)cc1C (stereo not given) | 41* | -4 | 5 | 1 | -6
COc1ccc(-n2cccc2/C=C2\C(=N)N3N=C(C(C)C)SC3=NC2=O)cc1 | 1 | -5 | 24 | 0.8 | -4
Cc1ccc(-n2c(=S)[nH]c3sc4c(c3c2=O)CCc2ccccc2-4)cc1 | -1 | 2 | 26 | 0.7 | -2
Cc1nn(C)c(C)c1NC(=O)Nc1ccc(Cl)c(Cl)c1 | 20* | -4 | 10 | 0.9 | 1
C=C(C)Cn1c(SCC)nc2ccccc2c1=O | 6 | -2 | 10 | 0.9 | 11
CCOC(=O)C1(NC(=O)C2(N3C(=O)c4ccccc4C3=O)CCCC2)CCCC1 | . | -6 | . | . | -9
O=C1c2c(O)cc(O)cc2O[C@H](c2ccc(O)c(O)c2)[C@@H]1O | 2 | . | 54* | 0.5 | .
O=C1c2ccccc2C(=O)c2c1cccc2-n1nnc2ccccc21 | -1 | 3 | . | . | -3
COC(=O)[C@@]12OC[C@]34[C@H]([C@@H](O)[C@@H]1O)[C@@]1(C)C(=O)C(O[C@@H]5OC(CO)[C@@H](O)[C@@H](O)[C@@H]5O)=C[C@@H](C)[C@@H]1C[C@H]3OC(=O)[C@H](OC(=O)/C=C(\C)C(C)(C)OC(C)=O)[C@@H]24 (stereo not given in full) | 1 | -2 | . | . | -4
CCOC(=O)/C=C/C(=O)Nc1ccc(S(=O)(=O)N2CCCCCC2)cc1 | 31* | -3 | 13 | 0.9 | -4
O=C(Cc1cccc2ccccc12)Nc1c(F)cccc1F | -6 | -3 | . | . | 0
CCc1ccc(-n2c(C)cc(/C=N/NC(=O)c3ccncc3)c2C)cc1 | 1 | -4 | 84* | 0.2 | -9
COc1cccc(/C=N/Nc2nc3ccccc3n3cnnc23)c1O | 7 | -2 | 66* | 0.3 | -16
